Measurements from publication PMC10401071 (Cancer Discovery, 2023).
Where two headings read alike, the source gives them in different places.

What was measured:
[1] = Phase Ia dose escalation: dose-limiting toxicities; assay type: in vivo, human; conditions: for maximum tolerated dose (MTD): based on DLTs during cycle 1 and BLRM
In short: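 Escalating oral doses, day 1 q21d (10–80 mg) or days 1 and 8 q28d (5–60 mg). DLTs were counted over cycle 1 (21 or 28 days). The MTD was the highest dose with <25% risk of true DLT rate ≥33%, estimated by BLRM with overdose control. The RDE came from a supplementary BLRM on haematologic AEs of interest over the whole treatment period.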

[2] = assay type: in vivo, human
In short: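 Adults with advanced solid tumours (ECOG 0–1; TP53 wild-type or unknown) received oral test compound on day 1 of 21-day cycles or days 1 and 8 of 28-day cycles, until progression or unacceptable toxicity. Antiemetic prophylaxis followed guidelines. AE incidence and severity were graded per NCI CTCAE v5.0 and summarised descriptively.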

Cc1c(C(=O)O)ccc2c3n(nc12)[C@@H]1[C@H](C3)N(CC2CC2)[C@@]2(C(=O)Nc3cc(Cl)ccc32)[C@H]1c1cccc(Cl)c1F [brigimadlin]
treatment discontinuation due to a DLT in cycle 1 ([1]; D1D8q4w arm): no patient discontinued treatment due to a DLT in cycle 1 | patients with DLTs during the MTD evaluation period (cycle 1) ([1]; D1D8q4w arm, 5 to 60 mg): Three | maximum tolerated dose (MTD) ([1]; D1D8q4w): 45 mg | treatment discontinuation due to a DLT in cycle 1 ([1]; D1q3w arm): No patient discontinued treatment due to a DLT in cycle 1 | patients with DLTs during the MTD evaluation period (cycle 1) ([1]; D1q3w arm, 10 to 80 mg): Five | maximum tolerated dose (MTD) ([1]; D1q3w): 60 mg | patients with DLTs after the MTD evaluation period ([1]; both arms): Seven | recommended dose for expansion (RDE) for phase Ib ([1]; q3w, supplementary BLRM analysis of AEs of interest over entire treatment period): 45 mg | Any AE ([2]; All patients (N = 54)): 54 (100.0) n (%) | Any AE (any cause) leading to study drug discontinuation ([2]; All patients (N = 54)): 3 (5.6) n (%) | Any AE (any cause) leading to study drug dose reduction ([2]; All patients (N = 54)): 19 (35.2) n (%) | Any TRAE ([2]; All patients (N = 54)): 50 (92.6) n (%) | Any grade ≥3 AE ([2]; All patients (N = 54)): 33 (61.1) n (%) | Any grade ≥3 TRAE ([2]; All patients (N = 54)): 25 (46.3) n (%) | Serious AEs (any cause) ([2]; All patients (N = 54)): 18 (33.3) n (%) | TRAE Alopecia, All grades ([2]; All patients (N = 54)): 12 (22.2) n (%) | TRAE Alopecia, Grade ≥3 ([2]; All patients (N = 54)): 0 n (%) | TRAE Anemia, All grades ([2]; All patients (N = 54)): 16 (29.6) n (%) | TRAE Anemia, Grade ≥3 ([2]; All patients (N = 54)): 5 (9.3) n (%) | TRAE Decreased appetite, All grades ([2]; All patients (N = 54)): 17 (31.5) n (%) | TRAE Decreased appetite, Grade ≥3 ([2]; All patients (N = 54)): 0 n (%) | TRAE Decreased lymphocyte count, All grades ([2]; All patients (N = 54)): 7 (13.0) n (%) | TRAE Decreased lymphocyte count, Grade ≥3 ([2]; All patients (N = 54)): 4 (7.4) n (%) | TRAE Decreased weight, All grades ([2]; All patients (N = 54)): 4 (7.4) n (%) | TRAE Decreased weight, Grade ≥3 ([2]; All patients (N = 54)): 0 n (%) | TRAE Decreased white blood cell count, All grades ([2]; All patients (N = 54)): 13 (24.1) n (%) | TRAE Decreased white blood cell count, Grade ≥3 ([2]; All patients (N = 54)): 7 (13.0) n (%) | TRAE Diarrhea, All grades ([2]; All patients (N = 54)): 16 (29.6) n (%) | TRAE Diarrhea, Grade ≥3 ([2]; All patients (N = 54)): 0 n (%) | TRAE Dysgeusia, All grades ([2]; All patients (N = 54)): 10 (18.5) n (%) | TRAE Dysgeusia, Grade ≥3 ([2]; All patients (N = 54)): 0 n (%) | TRAE Fatigue, All grades ([2]; All patients (N = 54)): 25 (46.3) n (%) | TRAE Fatigue, Grade ≥3 ([2]; All patients (N = 54)): 1 (1.9) n (%) | TRAE Gastroesophageal reflux disease, All grades ([2]; All patients (N = 54)): 5 (9.3) n (%) | TRAE Gastroesophageal reflux disease, Grade ≥3 ([2]; All patients (N = 54)): 0 n (%) | TRAE Increased alanine aminotransferase, All grades ([2]; All patients (N = 54)): 3 (5.6) n (%) | TRAE Increased alanine aminotransferase, Grade ≥3 ([2]; All patients (N = 54)): 0 n (%) | TRAE Increased aspartate aminotransferase, All grades ([2]; All patients (N = 54)): 5 (9.3) n (%) | TRAE Increased aspartate aminotransferase, Grade ≥3 ([2]; All patients (N = 54)): 0 n (%) | TRAE Nausea, All grades ([2]; All patients (N = 54)): 40 (74.1) n (%) | TRAE Nausea, Grade ≥3 ([2]; All patients (N = 54)): 4 (7.4) n (%) | TRAE Neutropenia, All grades ([2]; All patients (N = 54)): 16 (29.6) n (%) | TRAE Neutropenia, Grade ≥3 ([2]; All patients (N = 54)): 13 (24.1) n (%) | TRAE Thrombocytopenia, All grades ([2]; All patients (N = 54)): 24 (44.4) n (%) | TRAE Thrombocytopenia, Grade ≥3 ([2]; All patients (N = 54)): 14 (25.9) n (%) | TRAE Vomiting, All grades ([2]; All patients (N = 54)): 28 (51.9) n (%) | TRAE Vomiting, Grade ≥3 ([2]; All patients (N = 54)): 1 (1.9) n (%) | patients with neutropenia leading to dose reduction ([2]; D1D8q4w): four | patients with thrombocytopenia leading to dose reduction ([2]; D1D8q4w): four | serious AE thrombocytopenia ([2]; D1D8q4w): three | Any AE ([2]; D1D8q4w (n = 25)): 25 (100.0) n (%) | Any AE (any cause) leading to study drug discontinuation ([2]; D1D8q4w (n = 25)): 1 (4.0) n (%) | Any AE (any cause) leading to study drug dose reduction ([2]; D1D8q4w (n = 25)): 8 (32.0) n (%) | Any TRAE ([2]; D1D8q4w (n = 25)): 23 (92.0) n (%) | Any grade ≥3 AE ([2]; D1D8q4w (n = 25)): 12 (48.0) n (%) | Any grade ≥3 TRAE ([2]; D1D8q4w (n = 25)): 8 (32.0) n (%) | Serious AEs (any cause) ([2]; D1D8q4w (n = 25)): 9 (36.0) n (%) | TRAE Alopecia, All grades ([2]; D1D8q4w (n = 25)): 6 (24.0) n (%) | TRAE Alopecia, Grade ≥3 ([2]; D1D8q4w (n = 25)): 0 n (%) | TRAE Anemia, All grades ([2]; D1D8q4w (n = 25)): 4 (16.0) n (%) | TRAE Anemia, Grade ≥3 ([2]; D1D8q4w (n = 25)): 2 (8.0) n (%) | TRAE Decreased appetite, All grades ([2]; D1D8q4w (n = 25)): 7 (28.0) n (%) | TRAE Decreased appetite, Grade ≥3 ([2]; D1D8q4w (n = 25)): 0 n (%) | TRAE Decreased lymphocyte count, All grades ([2]; D1D8q4w (n = 25)): 2 (8.0) n (%) | TRAE Decreased lymphocyte count, Grade ≥3 ([2]; D1D8q4w (n = 25)): 1 (4.0) n (%) | TRAE Decreased weight, Grade ≥3 ([2]; D1D8q4w (n = 25)): 0 n (%) | TRAE Decreased white blood cell count, All grades ([2]; D1D8q4w (n = 25)): 4 (16.0) n (%) | TRAE Decreased white blood cell count, Grade ≥3 ([2]; D1D8q4w (n = 25)): 2 (8.0) n (%) | TRAE Diarrhea, All grades ([2]; D1D8q4w (n = 25)): 8 (32.0) n (%) | TRAE Diarrhea, Grade ≥3 ([2]; D1D8q4w (n = 25)): 0 n (%) | TRAE Dysgeusia, All grades ([2]; D1D8q4w (n = 25)): 5 (20.0) n (%) | TRAE Dysgeusia, Grade ≥3 ([2]; D1D8q4w (n = 25)): 0 n (%) | TRAE Fatigue, All grades ([2]; D1D8q4w (n = 25)): 10 (40.0) n (%) | TRAE Fatigue, Grade ≥3 ([2]; D1D8q4w (n = 25)): 0 n (%) | TRAE Gastroesophageal reflux disease, All grades ([2]; D1D8q4w (n = 25)): 3 (12.0) n (%)
